Results: the EternaBench riboswitch data

Experiments:
MS2 coat protein [1] = experiment: apparent Kd, MS2 coat protein; higher = weaker binding; RNA-MaP array; theophylline 2 mM where present
Summary of the method: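 Green signal from SNAP-549-labelled MS2 coat protein was normalised to red-channel RNA signal and to the median Fmax of control clusters. The protein was titrated from 0.7 or 1.5 nM, doubling to 3 µM, without and then with constant ligand, over designs transcribed by stalled E. coli RNA polymerase on Illumina sequencing-chip clusters, in 100 mM Tris-HCl pH 7.5, 80 mM KCl, 4 mM MgCl2, BSA, DTT, yeast tRNA and Tween-20. The apparent Kd is the median of filtered per-cluster binding-curve fits.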

MS2 coat protein [2] = experiment: apparent Kd, MS2 coat protein; higher = weaker binding; RNA-MaP array
Summary of the method: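 Designed RNAs were produced on an Illumina sequencing chip by transcription of sequenced DNA templates. Binding to fluorescently labeled MS2 coat protein (1.5 nM to 3 μM) was measured at room temperature with or without input ligand. The apparent Kd is the median of per-cluster binding-curve fits. Designs were excluded when measured on fewer than 10 clusters.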

[3] = designed as: OFF switch for theophylline, no ligand
[4] = ligand present: theophylline, designed as: OFF switch for theophylline
[5] = designed as: ON switch for theophylline, no ligand
[6] = ligand present: theophylline, designed as: ON switch for theophylline
[7] = designed as: ON switch for flavin mononucleotide, no ligand
[8] = ligand present: flavin mononucleotide, designed as: ON switch for flavin mononucleotide
[9] = designed as: OFF switch for flavin mononucleotide, no ligand
[10] = ligand present: flavin mononucleotide, designed as: OFF switch for flavin mononucleotide

AAACUGGGUGUAAAAUAAAUAAUCACUGAUACCAGACUAUGAGAUGUCCCUUGGCAGCAGAAACAUGAGGAUCACCCAUGUAAUA
apparent Kd (MS2 coat protein [1]; [3]): 17.9 nM | apparent Kd (MS2 coat protein [1]; [4]): 21.2 nM

AAAUAAAUAACUGAUACCAGUGUACUGACAUGAGGAUCACCCAUGUUGGGUUUUGUUGUACACCCUUGGCAGCAGAAAUAUAAAA
apparent Kd (MS2 coat protein [1]; [3]): 35.3 nM | apparent Kd (MS2 coat protein [1]; [4]): 73 nM

AACAAUGCACAUGAGGAUCACCCAUGUGAUACCAGCCGCAACAUAGGCCCUUGGCAGCAUGUGGGUAUAGAACGAUUUGGCUGAA
apparent Kd (MS2 coat protein [1]; [3]): 45.9 nM | apparent Kd (MS2 coat protein [1]; [4]): 78.3 nM

AAGGUGAUCCCAGAUACCAGCUCAACAUGAGGAUCACCCAUGUACGGGACGAAAGUCCCGGGCCCUUGGCAGCUGGGUUGCCAAG
apparent Kd (MS2 coat protein [1]; [5]): 193 nM | apparent Kd (MS2 coat protein [1]; [6]): 123 nM

AAUAACAUGAGGAUCACCCAUGUAAAAGAUACCAGAGUGAUGAUCCUCCCUUGGCAGCUUAAUAACGCUAUUGAUUACAAUAGCG
apparent Kd (MS2 coat protein [1]; [5]): 46.4 nM | apparent Kd (MS2 coat protein [1]; [6]): 108 nM

AAUAACAUGAGGAUCACCCAUGUAAAAGAUACCAGAUGCAUGAUGAUCCCUUGGCAGCUUAAAACGCGAUUGAUUACAAUCGCGA
apparent Kd (MS2 coat protein [1]; [5]): 33.3 nM | apparent Kd (MS2 coat protein [1]; [6]): 107 nM

AAUAAUCUAGGUGAUACCAGCUCAACAUGAGGAUCACCCAUGUACUCAUGUAGAGUUGAGAGCCCUUGGCAGCACCUAGAUAAUA
apparent Kd (MS2 coat protein [1]; [5]): 553 nM | apparent Kd (MS2 coat protein [1]; [6]): 74.9 nM

AAUUUGUCGGGUGAUACCAGCCUCGGCGCAUCUCGCGCUGAACAUGAGGAUCACCCAUGUGGCCCUUGGCAGCACAUGACAAAUC
apparent Kd (MS2 coat protein [1]; [5]): 554 nM | apparent Kd (MS2 coat protein [1]; [6]): 37.3 nM

ACAUGAGGAUCACCCAUGUAGUGGCACGAUACCAGCUGAUCCCGUGGCCCUUGGCAGCGUCCGGUGUGGUGCGCCGGGUUGGAGC
apparent Kd (MS2 coat protein [1]; [5]): 49.1 nM | apparent Kd (MS2 coat protein [1]; [6]): 61.7 nM

ACAUGAGGAUCACCCAUGUCAAGGCACGAUACCAGCUGAUCCGGUGGCCCUUGGCAGCGUCACGUUUGGUCCCGCGGAUGACACG
apparent Kd (MS2 coat protein [1]; [5]): 64.7 nM | apparent Kd (MS2 coat protein [1]; [6]): 108 nM

ACAUGAGGAUCACCCAUGUCACGGCACGAUACCAGCUGAUGCGGUGGCCCUUGGCAGCGUGACGUUUGGUCCCGCGGAUGACACG
apparent Kd (MS2 coat protein [1]; [5]): 200 nM | apparent Kd (MS2 coat protein [1]; [6]): 117 nM

ACAUGAGGAUCACCCAUGUCUGCCACUGAUACCAGCGGAAGCCCACGCCCUUGGCAGCAGAACAUGAGGAUCACCCAUGUAGGCU
apparent Kd (MS2 coat protein [1]; [5]): 232 nM | apparent Kd (MS2 coat protein [1]; [6]): 198 nM

ACAUGAGGAUCACCCAUGUCUGCCUCGGAUACCAGCGGAAGAAAACGCCCUUGGCAGCCGAACAUGAGGAUCACCCAUGUAGGCU
apparent Kd (MS2 coat protein [1]; [5]): 48.2 nM | apparent Kd (MS2 coat protein [1]; [6]): 56.8 nM

ACAUGAGGAUCACCCAUGUUCCUCAUUGAUACCAGUGAAUUUAGACGCCCUUGGCAGCGAGUUUUUUUAGAAGAAGUUUUUUUUU
apparent Kd (MS2 coat protein [1]; [3]): 782 nM | apparent Kd (MS2 coat protein [1]; [4]): 1070 nM

ACAUGAGGAUCACCCAUGUUCCUCGCCGAUACCAGUGAAGAAGAACGCCCUUGGCAGCGGAAAGAAUAUUUUGGAGAUGAGAUAU
apparent Kd (MS2 coat protein [1]; [3]): 204 nM | apparent Kd (MS2 coat protein [1]; [4]): 270 nM

ACAUGAGGAUGGGAUACCAGAUACAUGAGGAUCACCCAUACAUGAGGAUCACCCAUGUCCGUCCCUUGGCAGCCCAACAUGAGGA
apparent Kd (MS2 coat protein [1]; [3]): 169 nM | apparent Kd (MS2 coat protein [1]; [4]): 506 nM

ACAUUAGUUGGCGAUACCAGCUAUAGGCCUUCUGGGCGACAUGAGGAUCACCCAUGUGAUGGCCCUUGGCAGCGCUGAUUGAUGU
apparent Kd (MS2 coat protein [1]; [5]): 151 nM | apparent Kd (MS2 coat protein [1]; [6]): 41.4 nM

ACCUCACUCUCUGAUACCAGCUAACAACAUGAGGAUCACCCAUGUCAGACUUGUAUUGAUAGCCCUUGGCAGCAGAGGUAACUGC
apparent Kd (MS2 coat protein [1]; [3]): 16.2 nM | apparent Kd (MS2 coat protein [1]; [4]): 31.3 nM

UAAGAAGUCCAGAAGGUAGCCCUACCGUACAGCUAAGGAUAUGGCUCACCGGUUUCAACAUGAGGAUCACCCAUGUCCUCCCGG
apparent Kd (MS2 coat protein [2]; [7]): 55.9 nM | apparent Kd (MS2 coat protein [2]; [8]): 36.3 nM

UAAGUUUUAGAGAAGGCCUGGAAUUGCUGUGCAGGAGGAUAUCUGGGACAUGAGGAUCACCCAUGUAGCCGCUAAGCGUAAGGG
apparent Kd (MS2 coat protein [2]; [9]): 46.6 nM | apparent Kd (MS2 coat protein [2]; [10]): 83.1 nM

UACAUGAGGAUCACCCAUGUUUAUUGGUAGAACGGAUAAUGGGAGGAUAUGAACCGAUCAGAUCAUCAGAAGGCCCUUAAUGGG
apparent Kd (MS2 coat protein [2]; [7]): 29 nM | apparent Kd (MS2 coat protein [2]; [8]): 20 nM

UACAUUAUAGAGAAGGAUUACUCACACAUGAGGAUCACCCAUGUGUCCAUCAUGGCUGUAGGUUAAUAGGAUAUCUUAGAAGUG
apparent Kd (MS2 coat protein [2]; [9]): 64.1 nM | apparent Kd (MS2 coat protein [2]; [10]): 155 nM

UACUCACAUGAGGAUCACCCAUGUUGUCUCAAGAUAGGAUAUGACUGGCUAUGCAUCGGUUCAGAAGGAUCUUCUA
apparent Kd (MS2 coat protein [2]; [7]): 19.7 nM | apparent Kd (MS2 coat protein [2]; [8]): 11.3 nM

UAGCGACAUGAGGAUCACCCAUGUCCCGGCUACUAAGGAUAUGCAGUGAUUGAAAGGAAGGCAGAAGGUAGUGCAG
apparent Kd (MS2 coat protein [2]; [7]): 25.3 nM | apparent Kd (MS2 coat protein [2]; [8]): 12.7 nM

UAGCGACAUGAGGAUCACCCAUGUGAGGAUAUGAAGUCUAUAACACAAGCUAAUGAAGACAGAAGGCACAUGAG
apparent Kd (MS2 coat protein [2]; [9]): 66.8 nM | apparent Kd (MS2 coat protein [2]; [10]): 59.3 nM
